Consider 2 molecules from ChEMBL document CHEMBL1250451, “Mechanistic insights into a Ca2+-dependent family of alpha-mannosidases in a human gut symbiont” (Nat Chem Biol, 2010).

What all share (format): protein assay
Test [1] deals with Alpha-1,2-mannosidase (BT_3994) (Bacteroides thetaiotaomicron, UniProt Q8A0M7). Put plainly: Inhibition of Bacteroides thetaiotaomicron GH92 alpha-mannosidase 3994 assessed as reduction of mannose release using 4NP-mannopyranoside substrate. The method in brief:
(§1)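 Recombinant His-tagged GH92 enzymes were expressed in E. coli Tuner or B834 and purified by IMAC. Mannose release was measured at 37 °C in 100 mM MOPS, pH 7.0, with 2 mM CaCl2. The read-out was a coupled-enzyme mannose detection system with ATP and NADP+ at 1 mM, following NADPH at 340 nm. At least five inhibitor concentrations were tested, with substrate ≪ Km. Ki was taken from the x-intercept of […] versus inhibitor concentration.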

The target of test [2] is Alpha-1,2-mannosidase family protein (BT_4093) (Bacteroides thetaiotaomicron, UniProt Q8A0C8). Put plainly: Inhibition of Bacteroides thetaiotaomicron GH92 alpha-mannosidase 4093 assessed as reduction of mannose release using 4NP-mannopyranoside substrate. The method in brief:
as §1

The target of test [3] is Alpha-1,2-mannosidase, putative (BT_3130) (Bacteroides thetaiotaomicron, UniProt Q8A325). Put plainly: Inhibition of Bacteroides thetaiotaomicron GH92 alpha-mannosidase 3130 assessed as reduction of mannose release using 4NP-mannopyranoside substrate. The method in brief:
as §1

In test [4] the target is T1, Alpha-1,2-mannosidase (BT_2199) (Bacteroides thetaiotaomicron, UniProt Q8A5N9).
T1 sequence (Q8A5N9 whole entry): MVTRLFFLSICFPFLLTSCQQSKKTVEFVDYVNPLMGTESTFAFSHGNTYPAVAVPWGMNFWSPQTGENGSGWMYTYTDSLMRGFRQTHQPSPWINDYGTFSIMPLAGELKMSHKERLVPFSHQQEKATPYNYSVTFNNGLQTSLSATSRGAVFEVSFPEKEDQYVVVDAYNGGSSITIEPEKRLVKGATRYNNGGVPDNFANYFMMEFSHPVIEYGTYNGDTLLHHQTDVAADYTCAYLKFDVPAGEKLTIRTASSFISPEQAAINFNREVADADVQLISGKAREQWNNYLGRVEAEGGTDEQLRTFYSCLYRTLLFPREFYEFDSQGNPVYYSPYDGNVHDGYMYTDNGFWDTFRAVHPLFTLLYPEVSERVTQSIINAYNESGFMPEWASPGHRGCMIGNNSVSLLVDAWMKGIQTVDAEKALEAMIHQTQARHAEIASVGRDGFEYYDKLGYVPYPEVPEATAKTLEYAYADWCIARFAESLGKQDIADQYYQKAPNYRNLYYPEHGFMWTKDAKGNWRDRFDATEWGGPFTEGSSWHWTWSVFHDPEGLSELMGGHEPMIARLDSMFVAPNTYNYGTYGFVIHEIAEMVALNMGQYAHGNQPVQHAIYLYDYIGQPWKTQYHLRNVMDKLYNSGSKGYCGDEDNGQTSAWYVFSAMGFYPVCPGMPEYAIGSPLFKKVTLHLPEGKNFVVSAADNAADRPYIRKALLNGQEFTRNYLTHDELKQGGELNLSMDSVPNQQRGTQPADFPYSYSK
Briefly: Inhibition of Bacteroides thetaiotaomicron GH92 alpha-mannosidase 2199 assessed as reduction of mannose release using 4NP-mannopyranoside substrate. The essentials:
(§2)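 Recombinant enzymes expressed in E. coli. Bt3990 was purified by IMAC, anion exchange and size exclusion; Bt2199 by IMAC only. Ki was measured with at least five inhibitor concentrations at a substrate concentration ≪ Km for each enzyme. Ki was taken as the x-axis intercept of a plot of […] against inhibitor concentration.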

In test [5] the target is Alpha-1,2-mannosidase (BT_1878) (Bacteroides thetaiotaomicron, UniProt Q8A6K3). Briefly: Inhibition of Bacteroides thetaiotaomicron GH92 alpha-mannosidase 1878 assessed as reduction of mannose release using 4NP-mannopyranoside substrate. The essentials:
as §1

Test [6] has as its target Alpha-1,2-mannosidase, putative (BT_4073) (Bacteroides thetaiotaomicron, UniProt Q8A0E8). Briefly: Inhibition of Bacteroides thetaiotaomicron GH92 alpha-mannosidase 4073 assessed as reduction of mannose release using 4NP-mannopyranoside substrate. The method in brief:
as §1

Test [7] concerns the target Alpha-1,2-mannosidase (BT_4092) (Bacteroides thetaiotaomicron, UniProt Q8A0C9). Put plainly: Inhibition of Bacteroides thetaiotaomicron GH92 alpha-mannosidase 4092 assessed as reduction of mannose release using 4NP-mannopyranoside substrate. The method in brief: as §1
The target in test [8] is Alpha-1,2-mannosidase (BT_3965) (Bacteroides thetaiotaomicron, UniProt Q8A0Q6). Briefly: Inhibition of Bacteroides thetaiotaomicron GH92 alpha-mannosidase 3965 assessed as reduction of mannose release using 4NP-mannopyranoside substrate. The method in brief:
as §1

In test [9] the target is Alpha-1,2-mannosidase (BT_3991) (Bacteroides thetaiotaomicron, UniProt Q8A0N0). Put plainly: Inhibition of Bacteroides thetaiotaomicron GH92 alpha-mannosidase 3991 assessed as reduction of mannose release using 4NP-mannopyranoside substrate. The method in brief:
as §1

In test [10] the target is Alpha-1,2-mannosidase (BT_3858) (Bacteroides thetaiotaomicron, UniProt Q8A113). Put plainly: Inhibition of Bacteroides thetaiotaomicron GH92 alpha-mannosidase 3858 assessed as reduction of mannose release using 4NP-mannopyranoside substrate. The essentials:
as §1

Test [11] addresses Glycoside hydrolase family 92 (BT_3963) (Bacteroides thetaiotaomicron, UniProt Q8A0Q8). Briefly: Inhibition of Bacteroides thetaiotaomicron GH92 alpha-mannosidase 3963 assessed as reduction of mannose release using 4NP-mannopyranoside substrate. The essentials:
as §1

Test [12] addresses Alpha-1,2-mannosidase (BT_3784) (Bacteroides thetaiotaomicron, UniProt Q8A182). Put plainly: Inhibition of Bacteroides thetaiotaomicron GH92 alpha-mannosidase 3784 assessed as reduction of mannose release using 4NP-mannopyranoside substrate. The essentials:
as §1

The target of test [13] is Alpha-1,2-mannosidase (BT_2948) (Bacteroides thetaiotaomicron, UniProt Q8A3K6). Put plainly: Inhibition of Bacteroides thetaiotaomicron GH92 alpha-mannosidase 2948 assessed as reduction of mannose release using 4NP-mannopyranoside substrate. The method in brief: as §1
Test [14] deals with Alpha-1,2-mannosidase family protein (BT_1032) (Bacteroides thetaiotaomicron, UniProt Q8A8Y5). Briefly: Inhibition of Bacteroides thetaiotaomicron GH92 alpha-mannosidase 1032 assessed as reduction of mannose release using 4NP-mannopyranoside substrate. The method in brief: as §1
In test [15] the target is Glycoside hydrolase family 92 (BT_3962) (Bacteroides thetaiotaomicron, UniProt Q8A0Q9). Briefly: Inhibition of Bacteroides thetaiotaomicron GH92 alpha-mannosidase 3962 assessed as reduction of mannose release using 4NP-mannopyranoside substrate. The method in brief:
as §1

Test [16] addresses Alpha-1,2-mannosidase (BT_3990) (Bacteroides thetaiotaomicron, UniProt Q8A0N1). Put plainly: Inhibition of Bacteroides thetaiotaomicron GH92 alpha-mannosidase 3990 assessed as reduction of mannose release using 4NP-mannopyranoside substrate. The essentials: as §2

Alpha-1,2-mannosidase (BT_3965), sequence (Q8A0Q6 whole entry, change not shown): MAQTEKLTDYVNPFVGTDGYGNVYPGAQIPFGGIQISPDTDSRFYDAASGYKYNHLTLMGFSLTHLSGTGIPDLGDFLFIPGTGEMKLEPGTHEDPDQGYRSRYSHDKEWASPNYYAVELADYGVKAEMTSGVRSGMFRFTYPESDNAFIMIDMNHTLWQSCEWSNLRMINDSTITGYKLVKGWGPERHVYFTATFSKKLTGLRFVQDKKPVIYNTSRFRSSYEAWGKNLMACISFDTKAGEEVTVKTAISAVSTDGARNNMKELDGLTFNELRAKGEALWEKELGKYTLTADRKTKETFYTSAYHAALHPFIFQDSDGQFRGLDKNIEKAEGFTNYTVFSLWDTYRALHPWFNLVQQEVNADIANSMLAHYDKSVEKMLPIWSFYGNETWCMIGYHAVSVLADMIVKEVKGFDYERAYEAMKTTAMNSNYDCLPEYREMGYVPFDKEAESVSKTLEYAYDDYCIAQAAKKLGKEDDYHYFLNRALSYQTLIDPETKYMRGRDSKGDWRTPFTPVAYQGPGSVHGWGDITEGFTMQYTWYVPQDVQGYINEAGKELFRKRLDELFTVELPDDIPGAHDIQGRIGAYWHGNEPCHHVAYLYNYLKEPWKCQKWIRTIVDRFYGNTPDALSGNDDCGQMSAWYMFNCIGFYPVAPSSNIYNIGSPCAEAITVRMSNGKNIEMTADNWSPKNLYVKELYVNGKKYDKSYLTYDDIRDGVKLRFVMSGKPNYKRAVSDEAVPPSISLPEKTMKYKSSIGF
Alpha-1,2-mannosidase (BT_2948), sequence (Q8A3K6 whole entry, change not shown): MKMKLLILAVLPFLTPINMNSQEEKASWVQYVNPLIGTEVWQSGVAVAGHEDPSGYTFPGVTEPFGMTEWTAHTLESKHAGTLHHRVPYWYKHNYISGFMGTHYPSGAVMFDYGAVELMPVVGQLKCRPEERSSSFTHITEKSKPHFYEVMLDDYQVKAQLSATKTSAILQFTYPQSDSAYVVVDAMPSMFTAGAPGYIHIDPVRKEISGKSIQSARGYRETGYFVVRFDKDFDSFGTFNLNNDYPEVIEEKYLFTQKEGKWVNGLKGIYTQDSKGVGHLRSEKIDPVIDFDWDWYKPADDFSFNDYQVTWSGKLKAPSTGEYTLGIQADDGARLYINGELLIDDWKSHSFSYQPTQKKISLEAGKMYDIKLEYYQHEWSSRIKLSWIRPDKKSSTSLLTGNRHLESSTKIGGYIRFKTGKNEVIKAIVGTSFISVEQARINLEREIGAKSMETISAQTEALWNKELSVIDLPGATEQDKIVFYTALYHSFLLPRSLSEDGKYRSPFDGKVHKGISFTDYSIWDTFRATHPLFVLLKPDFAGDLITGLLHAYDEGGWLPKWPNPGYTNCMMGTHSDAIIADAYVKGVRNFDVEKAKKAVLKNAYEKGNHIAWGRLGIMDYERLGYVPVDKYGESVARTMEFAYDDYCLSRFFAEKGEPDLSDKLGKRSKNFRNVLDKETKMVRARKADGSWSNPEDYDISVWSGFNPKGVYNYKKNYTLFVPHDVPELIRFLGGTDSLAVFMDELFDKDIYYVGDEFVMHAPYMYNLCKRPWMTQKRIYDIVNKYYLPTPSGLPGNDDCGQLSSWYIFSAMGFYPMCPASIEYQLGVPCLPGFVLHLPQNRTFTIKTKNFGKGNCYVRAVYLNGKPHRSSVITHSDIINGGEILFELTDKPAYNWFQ
Alpha-1,2-mannosidase family protein (BT_4093), sequence (Q8A0C8 whole entry, change not shown): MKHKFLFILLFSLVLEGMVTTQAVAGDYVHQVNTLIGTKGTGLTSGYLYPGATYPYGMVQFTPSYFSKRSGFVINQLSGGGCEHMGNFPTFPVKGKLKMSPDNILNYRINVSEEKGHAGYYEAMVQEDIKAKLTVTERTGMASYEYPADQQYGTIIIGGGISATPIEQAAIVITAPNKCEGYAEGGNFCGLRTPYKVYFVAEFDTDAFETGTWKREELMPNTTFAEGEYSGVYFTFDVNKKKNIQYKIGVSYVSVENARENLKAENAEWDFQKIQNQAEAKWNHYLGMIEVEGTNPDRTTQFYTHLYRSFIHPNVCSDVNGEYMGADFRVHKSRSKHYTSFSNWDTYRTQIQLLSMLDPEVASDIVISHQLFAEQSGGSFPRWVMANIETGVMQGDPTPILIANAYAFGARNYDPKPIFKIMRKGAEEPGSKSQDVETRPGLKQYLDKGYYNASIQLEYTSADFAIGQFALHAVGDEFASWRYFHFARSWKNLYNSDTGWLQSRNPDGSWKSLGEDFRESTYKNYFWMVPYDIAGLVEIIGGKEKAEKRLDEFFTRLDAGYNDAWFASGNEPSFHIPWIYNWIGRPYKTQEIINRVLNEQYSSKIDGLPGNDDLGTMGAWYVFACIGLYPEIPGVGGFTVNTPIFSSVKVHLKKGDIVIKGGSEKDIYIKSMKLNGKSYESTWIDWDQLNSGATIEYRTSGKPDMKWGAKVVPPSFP
Alpha-1,2-mannosidase, putative (BT_3130), sequence (Q8A325 whole entry, change not shown): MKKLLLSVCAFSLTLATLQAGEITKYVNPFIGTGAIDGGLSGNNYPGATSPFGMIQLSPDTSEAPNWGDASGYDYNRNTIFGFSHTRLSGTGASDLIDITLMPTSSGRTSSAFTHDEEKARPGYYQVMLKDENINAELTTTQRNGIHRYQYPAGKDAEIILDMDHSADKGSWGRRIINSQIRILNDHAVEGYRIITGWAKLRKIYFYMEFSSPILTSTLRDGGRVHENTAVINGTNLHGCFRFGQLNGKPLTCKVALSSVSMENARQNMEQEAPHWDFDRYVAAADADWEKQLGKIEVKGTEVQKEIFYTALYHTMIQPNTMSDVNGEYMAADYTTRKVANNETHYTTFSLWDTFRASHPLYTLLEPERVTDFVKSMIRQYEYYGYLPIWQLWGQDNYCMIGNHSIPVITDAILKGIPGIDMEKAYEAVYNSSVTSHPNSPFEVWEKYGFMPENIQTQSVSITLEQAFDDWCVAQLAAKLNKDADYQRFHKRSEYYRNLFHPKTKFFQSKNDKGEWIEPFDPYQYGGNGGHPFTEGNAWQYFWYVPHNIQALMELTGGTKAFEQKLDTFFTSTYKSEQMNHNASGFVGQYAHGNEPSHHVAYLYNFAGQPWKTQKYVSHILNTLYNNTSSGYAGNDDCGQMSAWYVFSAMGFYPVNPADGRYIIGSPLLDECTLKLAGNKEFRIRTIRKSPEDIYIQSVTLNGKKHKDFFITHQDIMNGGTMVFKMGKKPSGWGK
Alpha-1,2-mannosidase (BT_3991), sequence (Q8A0N0 whole entry, change not shown): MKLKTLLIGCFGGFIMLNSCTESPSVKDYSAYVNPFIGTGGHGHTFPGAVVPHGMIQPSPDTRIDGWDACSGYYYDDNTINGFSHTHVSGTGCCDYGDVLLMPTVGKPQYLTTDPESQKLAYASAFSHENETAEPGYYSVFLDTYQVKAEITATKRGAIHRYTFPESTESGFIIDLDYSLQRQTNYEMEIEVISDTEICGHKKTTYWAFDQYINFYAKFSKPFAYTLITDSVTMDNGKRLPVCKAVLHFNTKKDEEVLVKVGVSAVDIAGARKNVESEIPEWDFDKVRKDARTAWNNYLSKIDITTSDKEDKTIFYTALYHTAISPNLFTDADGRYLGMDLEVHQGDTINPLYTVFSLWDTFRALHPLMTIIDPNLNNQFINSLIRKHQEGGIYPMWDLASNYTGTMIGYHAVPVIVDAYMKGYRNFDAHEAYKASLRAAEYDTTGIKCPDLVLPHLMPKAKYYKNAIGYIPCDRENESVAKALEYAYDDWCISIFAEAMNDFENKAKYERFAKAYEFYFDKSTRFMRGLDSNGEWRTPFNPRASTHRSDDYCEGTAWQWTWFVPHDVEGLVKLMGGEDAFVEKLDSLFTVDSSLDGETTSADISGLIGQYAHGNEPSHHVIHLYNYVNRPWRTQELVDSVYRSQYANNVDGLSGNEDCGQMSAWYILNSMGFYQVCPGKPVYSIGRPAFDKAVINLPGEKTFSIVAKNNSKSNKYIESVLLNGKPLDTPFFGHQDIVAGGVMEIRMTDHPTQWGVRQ
Alpha-1,2-mannosidase, putative (BT_4073), sequence (Q8A0E8 whole entry, change not shown): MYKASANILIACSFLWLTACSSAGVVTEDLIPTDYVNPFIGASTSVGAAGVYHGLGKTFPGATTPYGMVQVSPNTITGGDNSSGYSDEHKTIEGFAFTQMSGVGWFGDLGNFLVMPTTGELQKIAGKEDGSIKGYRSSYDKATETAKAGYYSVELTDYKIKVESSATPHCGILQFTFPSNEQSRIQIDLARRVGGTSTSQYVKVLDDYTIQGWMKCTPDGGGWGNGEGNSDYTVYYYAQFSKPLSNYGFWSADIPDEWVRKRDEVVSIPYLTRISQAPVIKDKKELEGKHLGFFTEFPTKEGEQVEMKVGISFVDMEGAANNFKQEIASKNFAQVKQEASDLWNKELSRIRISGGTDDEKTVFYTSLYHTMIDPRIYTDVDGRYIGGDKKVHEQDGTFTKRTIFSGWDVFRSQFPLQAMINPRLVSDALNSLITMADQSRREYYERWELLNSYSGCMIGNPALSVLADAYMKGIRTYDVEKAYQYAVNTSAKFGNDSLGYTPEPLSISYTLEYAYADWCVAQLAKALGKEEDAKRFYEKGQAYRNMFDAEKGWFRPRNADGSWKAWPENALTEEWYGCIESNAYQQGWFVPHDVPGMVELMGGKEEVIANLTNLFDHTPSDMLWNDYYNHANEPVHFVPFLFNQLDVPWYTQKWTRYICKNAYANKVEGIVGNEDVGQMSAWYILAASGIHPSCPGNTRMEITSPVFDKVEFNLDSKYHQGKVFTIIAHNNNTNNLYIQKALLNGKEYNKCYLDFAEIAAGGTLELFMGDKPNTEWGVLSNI

`OC[C@@H]1[C@@H](O)[C@H](O)[C@H](O)c2nccn21` [MANNOIMIDAZOLE]: the Ki in [1] is 43 µM; in [2], 860 µM; in test [3], 1 µM; in [4], 90 µM; in test [5] it was 1800 µM; in [6], 360 µM. In addition, the Ki is 1600 µM in test [7]; 0.4 µM in [8]; 46 µM in [9]; 260 µM in test [10]; 790 µM in test [11]; 5800 µM in test [12]. The Ki in test [13] was found to be 70 µM; in test [14], 600 µM; in [15], 270 µM.
For the molecule `OC[C@H]1NC[C@@H](O)[C@@H](O)[C@@H]1O` [DEOXYMANNOJIRIMYCIN], the figures for the Ki in [4] and in test [16] were 13000 µM and 12000 µM, respectively.
